From ChEMBL document CHEMBL4177705, “Antiplasmodial alkaloids from bulbs of Amaryllis belladonna Steud” (Bioorg Med Chem Lett, 2018)

Assays:
Plasmodium falciparum = experiment: Antiplasmodial activity against chloroquine-resistant ring stage Plasmodium falciparum Dd2 after 72 hrs by SYBR green 1 dye based assay; type: functional, organism-based
A2780 = experiment: Cytotoxicity against human A2780 cells; type: cell-based
Procedure, shortened: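 Antiproliferative assay on the A2780 ovarian cell line, reported as IC50 in µM.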

[1] = Plasmodium falciparum, Dd2, 72 h, read-out: IC50
[2] = Homo sapiens, A2780, read-out: IC50

Structure (SMILES) | IC50 (Plasmodium falciparum) | IC50 (A2780; a2780) | IC50 (Plasmodium falciparum; [1]) | IC50 (A2780; [2])
O=c1c2cc3c(cc2c2cccc4ccn1c42)OCO3 | Not Active | Non-Toxic |  | 
COc1c2c(cc3c1OCO3)[C@@]13CC[N@@](C2)[C@@H]1[C@H](O)[C@H](OC)C[C@H]3O |  |  | 37 µM | > 60 µM
COc1c2c(cc3c1OCO3)[C@]13C=C[C@H](OC)C[C@H]1[N@](C2)C[C@H]3OC(C)=O |  |  | 35 µM | > 60 µM
COc1c2c(cc3c1OCO3)[C@]13C=C[C@H](OC)C[C@H]1[N@](C2)C[C@H]3O |  |  | 7.3 µM | > 60 µM
CC(=O)O[C@@H]1CC=C2CCN3Cc4cc5c(cc4[C@H]1[C@@H]23)OCO5 [ACETYLCARANINE] |  |  | 3.5 µM | 56 µM
C[C@@H]1CC[C@H]2[C@@H](C)C(=O)O[C@@H]3O[C@@]4(C)CC[C@@H]1[C@]32OO4 [ARTEMISININ] |  |  | 0.0121 µM | 
COC1=CC(=O)[C@@]23CCN(Cc4c2cc2c(c4OC)OCO2)[C@@H]3C1 [DISTICHAMINE] |  |  | > 50 µM | > 60 µM
